For 35 compounds, inhibition results are on record in PubChem BioAssay AID743061 (The Scripps Research Institute Molecular Screening Center, 2013).

SMILES strings stand for the structures. Where “and” joins values, the source holds several entries; their conditions need not be identical. Identical values can stand only once.

This test concerns the target Methionine--tRNA ligase, mitochondrial (Homo sapiens) (UniProt Q96GW9). Put plainly: inhibitors of human mitochondrial MetRS, late-stage follow-up, selectivity assay for T. brucei MetRS inhibitor project, biochemical, radioactivity, round 1 (AID 743061).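 Further: 0% = DMSO with full reaction and 100% = DMSO wells lacking tRNA.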 The note with it: recombinant human mtMetRS, [3H]Met tRNA charging, at 10 µM, stronger effect = higher value. In outline: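 System: recombinant human mitochondrial methionyl-tRNA synthetase (MetRS); Buffer or medium: pH 8.0 reaction buffer containing 2.5 mM ATP; Controls: high DMSO, low without tRNA; Reagent: [3H]Met 240 nM plus bulk E. coli tRNA; Schedule: 15 min preincubation, 1 h reaction, room temperature; Measured by: scintillation counts of TCA-precipitated charged tRNA on filters.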
`Cc1ccc(CNC(=O)CSc2nnc3c(n2)[nH]c2ccc(C)cc23)cc1`: the inhibition was 5.9%. In the case of `Cc1cc2cc(C(=O)N3CCCC(c4nc5ccccc5[nH]4)C3)ccc2o1` (stereo not given) it was -1.3%; in that of `COc1ccc(CNC(=O)CSc2nnc3c(n2)[nH]c2ccc(F)cc23)cc1`, -12%; in that of `O=C(NCc1nc2ccccc2[nH]1)C1=C[C@@H](c2ccc3c(c2)OCO3)C[C@@H](OCCCCO)O1`, -0.58%. As for `COc1ccc(OCC(O)CNC(=O)Nc2ccc(Cl)cc2)cc1` (stereo not given), the inhibition came out at 0.31%.

Consider `O=C(NCCc1nc2ccccc2[nH]1)c1ccc(Cl)cc1Cl`, for which the inhibition came out at 48.7%. Take `COc1ccccc1NS(=O)(=O)c1cccc(NC(=O)Nc2ccccc2)c1`: the inhibition amounted to 19.1%.

As for `CC(=O)c1cn(CC(=O)Nc2cccc(C(F)(F)F)c2)c2ccccc12`, the inhibition is -0.68%. Under `COc1ccc(CCN(C(=S)Nc2ccccc2)C2CC(=O)N(c3ccc(Cl)cc3)C2=O)cc1` (stereo not given) stands 61.9%; under `O=C(NCCc1nc2ccccc2[nH]1)c1ccc(Cl)cc1`, 7.1%; under `CCN(CC)C(=O)C(=O)c1cn(CC(=O)Nc2cccc(C(F)(F)F)c2)c2ccccc12`, 40.8%. For the compound `C[C@H](O)[C@@H]1C(=O)N2CCc3c([nH]c4ccccc34)[C@@H]2C[C@@H]1N(C)Cc1ccc2c(c1)OCO2`, the inhibition was determined as 24.8%. `Cn1c(CCNC(=O)c2ccc(Cl)cc2)nc2ccccc21`: the inhibition is 12.5%. Take `CC(C)(C)[C@@H]1C=C(C(=O)NCc2nc3ccccc3[nH]2)O[C@H](OCc2ccc(CO)cc2)C1`: the inhibition is -5.44%. As to `CC(=O)c1c[nH]c(C(=O)NCc2cccc(C(F)(F)F)c2)c1`, the inhibition was 43.8%. For `O=C(NCCc1nc2ccccc2[nH]1)c1ccc(Cl)c([N+](=O)[O-])c1`, the inhibition amounted to 25.5%. On to `O=C(CSc1nnc2c(n1)[nH]c1ccc(Br)cc12)NCc1ccccc1`, for which the inhibition is 21.6%. On to `O=C(N/C(=C\c1cccnc1)c1nc2ccccc2[nH]1)c1cccc(Br)c1`, for which the inhibition amounted to 4.89%. In the case of `O=C(CN1CCSC1=NCc1ccccc1)c1ccc(Cl)c(Cl)c1`, the inhibition is -25.5%. Take `Cc1cccc2[nH]c(CCN(C)C(=O)c3cccc(C4CCNC4)c3)nc12` (stereo not given): the inhibition was -5.77%.

Consider `COCCc1nc2ccc(C(=O)NCCc3nc4ccc(OC)cc4[nH]3)cc2o1`, for which the inhibition worked out at 0.45%. For the compound `O=C(Cn1cc(C(=O)C2CC2)c2ccccc21)Nc1cccc(C(F)(F)F)c1`, the inhibition amounted to 11.9%. Turning to `Cc1ccc(C(=O)NCCc2nc3ccccc3[nH]2)cc1[N+](=O)[O-]`, the inhibition was determined as 7.36%. Take `CC(=O)N(CCc1ccccc1)C1CC(=O)N(c2ccc(Cl)cc2)C1=O` (stereo not given): the inhibition was -2.95%. With `O=C(C(=O)N1CCOCC1)c1cn(CC(=O)N2CCCc3ccccc32)c2ccccc12`, the inhibition was 3.68%. As for `O=C(Nc1ccc(F)c(Cl)c1)C1CC(=O)n2c(nc3ccccc32)N1` (stereo not given), the inhibition is 4.32% and 12.5%. In the case of `COc1ccccc1NC(=O)Cn1cc(C(=O)C(=O)N2CCOCC2)c2ccccc21` it was -8.03%; in that of `O=C(Cn1cc(C(=O)COc2ccccc2)c2ccccc21)Nc1cccc(C(F)(F)F)c1`, 3.08%. For the compound `COc1ccc(CCN(C(=O)c2cccc(F)c2)C2CC(=O)N(c3ccc(Br)cc3)C2=O)cc1` (stereo not given), the inhibition worked out at 4.36%. In the case of `O=C(NNC(=O)c1ccc(-n2cncn2)c([N+](=O)[O-])c1)c1ccc(Cl)cc1`, the inhibition was -21.4%. For the compound `CCC(=O)c1cn(CC(=O)Nc2cccc(C(F)(F)F)c2)c2ccccc12`, the inhibition is -3.88%. Regarding `COc1cccc(NC(=O)CSc2nnc3c(n2)[nH]c2ccc(C)cc23)c1`, the inhibition turned out to be 40.4%. With `O=C1CC(N(CCc2ccccc2)C(=S)Nc2ccccc2)C(=O)N1c1ccc(Br)cc1` (stereo not given), the inhibition came to 25.6%. As to `CCN(CC)C(=O)C(=O)c1cn(CC(=O)Nc2ccccc2OC)c2ccccc12`, the inhibition was -1.19%. `CCN(CC)C(=O)C(=O)c1cn(CC(=O)N(CC)c2ccccc2)c2ccccc12`: the inhibition came out at 9.56%.
